ChEMBL document CHEMBL3046353, “Synthesis and fungicidal activity of some 5-membered heterocyclic derivatives containing benzimidazoles” (1993)
The source made the active and inactive calls. The calls are words filed in the database; no cut-off is given here.

Assays:
Sagittaria latifolia [1] = experiment: Herbicidal activity against Sagittaria latifolia (broadleaf arrowhead) under paddy conditions; assay type: functional, organism-based
Sagittaria latifolia [2] = experiment: Pre-emergence herbicidal activity against Sagittaria latifolia (broadleaf arrowhead); assay type: functional, organism-based
Sagittaria latifolia [3] = experiment: Post-emergence herbicidal activity against Sagittaria latifolia (broadleaf arrowhead); assay type: functional, organism-based
Schoenoplectus acutus [4] = experiment: Herbicidal activity against Schoenoplectus acutus (hardstem bulrush) under paddy conditions; assay type: functional, organism-based
Schoenoplectus acutus [5] = experiment: Post-emergence herbicidal activity against Schoenoplectus acutus (hardstem bulrush); assay type: functional, organism-based
Schoenoplectus acutus [6] = experiment: Pre-emergence herbicidal activity against Schoenoplectus acutus (hardstem bulrush); assay type: functional, organism-based
Echinochloa crus-galli [7] = experiment: Herbicidal activity against Echinochloa crus-galli (barnyard grass) under paddy conditions; assay type: functional, organism-based
Echinochloa crus-galli [8] = experiment: Post-emergence herbicidal activity against Echinochloa crus-galli (barnyard grass); assay type: functional, organism-based
Oryza sativa [9] = experiment: Herbicidal activity against Oryza sativa (rice) under paddy conditions; assay type: functional, organism-based
Echinochloa crus-galli [10] = experiment: Pre-emergence herbicidal activity against Echinochloa crus-galli (barnyard grass); assay type: functional, organism-based
Oryza sativa [11] = experiment: Pre-emergence herbicidal activity against Oryza sativa (rice); assay type: functional, organism-based
Abutilon theophrasti [12] = experiment: Post-emergence herbicidal activity against Abutilon theophrasti (velvetleaf); assay type: functional, organism-based
Oryza sativa [13] = experiment: Post-emergence herbicidal activity against Oryza sativa (rice); assay type: functional, organism-based
Abutilon theophrasti [14] = experiment: Pre-emergence herbicidal activity against Abutilon theophrasti (velvetleaf); assay type: functional, organism-based
Convolvulaceae [15] = experiment: Herbicidal activity against Convolvulaceae (morning glory family) under paddy conditions; assay type: functional, organism-based
Convolvulaceae [16] = experiment: Post-emergence herbicidal activity against Convolvulaceae (morning glory family); assay type: functional, organism-based
Avena sativa [17] = experiment: Herbicidal activity against Avena sativa under paddy conditions; assay type: functional, organism-based
Convolvulaceae [18] = experiment: Pre-emergence herbicidal activity against Convolvulaceae (morning glory family); assay type: functional, organism-based
Avena sativa [19] = experiment: Pre-emergence herbicidal activity against Avena sativa; assay type: functional, organism-based
Avena sativa [20] = experiment: Post-emergence herbicidal activity against Avena sativa; assay type: functional, organism-based
Spodoptera litura = experiment: Insecticidal activity against Spodoptera litura; assay type: functional, organism-based
Tetranychus cinnabarinus = experiment: Insecticidal activity against Tetranychus cinnabarinus (carmine spider mite); assay type: functional, organism-based
Culex pipiens pallens = experiment: Insecticidal activity against Culex pipiens pallens (mosquito) at 3 to 5 ppm; assay type: functional, organism-based
Musca domestica = experiment: Insecticidal activity against Musca domestica (house fly); assay type: functional, organism-based
Rhizoctonia solani = experiment: Fungicidal activity against Rhizoctonia solani at 500 ppm after 7 days by poisoned food technique; assay type: functional; conditions: 168 h, read-out: GI
Outline: (§1)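 Cultures kept on potato dextrose agar. Each compound, dissolved in acetone, was added to potato dextrose agar at a final 500 ppm (w/v) (poisoned food technique). A disc cut from the periphery of a seven-day-old culture was inoculated onto each set. Control sets held potato dextrose agar only. The read-out is percentage inhibition of fungal growth relative to control.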

Helminthosporium = experiment: Fungicidal activity against Helminthosporium oryzae at 500 ppm after 7 days by poisoned food technique; assay type: functional; conditions: 168 h, read-out: GI; outline: as §1

SMILES | Activity (Sagittaria latifolia [1]) | Activity (Sagittaria latifolia [2]) | Activity (Sagittaria latifolia [3]) | Activity (Schoenoplectus acutus [4]) | Activity (Schoenoplectus acutus [5]) | Activity (Schoenoplectus acutus [6]) | Activity (Echinochloa crus-galli [7]) | Activity (Echinochloa crus-galli [8]) | Activity (Oryza sativa [9]) | Activity (Echinochloa crus-galli [10]) | Activity (Oryza sativa [11]) | Activity (Abutilon theophrasti [12]) | Activity (Oryza sativa [13]) | Activity (Abutilon theophrasti [14]) | Activity (Convolvulaceae [15]) | Activity (Convolvulaceae [16]) | Activity (Avena sativa [17]) | Activity (Convolvulaceae [18]) | Activity (Avena sativa [19]) | Activity (Avena sativa [20]) | other results
Nn1c(SCc2nc3ccccc3[nH]2)nnc1-c1ccccc1Cl | inactive | inactive | inactive | inactive | inactive | inactive | inactive | inactive | inactive | inactive | inactive | inactive | inactive | inactive | inactive | inactive | inactive | inactive | inactive | inactive | Activity (Spodoptera litura): inactive; Activity (Tetranychus cinnabarinus): inactive; Activity (Culex pipiens pallens): Active; Activity (Musca domestica): inactive; inhibition of growth at 500 ppm (Rhizoctonia solani): 39.8%; inhibition of growth at 500 ppm (Helminthosporium): 52.3%
Nn1c(SCc2nc3ccccc3[nH]2)nnc1-c1ccccc1 | inactive | inactive | inactive | inactive | inactive | inactive | inactive | inactive | inactive | inactive | inactive | inactive | inactive | inactive | inactive | inactive | inactive | inactive | inactive | inactive | Activity (Spodoptera litura): inactive; Activity (Tetranychus cinnabarinus): inactive; Activity (Culex pipiens pallens): Active; Activity (Musca domestica): inactive; inhibition of growth at 500 ppm (Rhizoctonia solani): 74.5%; inhibition of growth at 500 ppm (Helminthosporium): 92.5%
Cc1ccc2[nH]c(CSc3nnc(-c4ccccc4)n3N)nc2c1 | inactive | inactive | inactive | inactive | inactive | inactive | inactive | inactive | inactive | inactive | inactive | inactive | inactive | inactive | inactive | inactive | inactive | inactive | inactive | inactive | Activity (Spodoptera litura): inactive; Activity (Tetranychus cinnabarinus): inactive; Activity (Culex pipiens pallens): Active; Activity (Musca domestica): inactive; inhibition of growth at 500 ppm (Rhizoctonia solani): 70.5%; inhibition of growth at 500 ppm (Helminthosporium): 81.2%
